We go through seven molecules from ChEMBL document CHEMBL4699593, “Identification of 2,4-Disubstituted Imidazopyridines as Hemozoin Formation Inhibitors with Fast-Killing Kinetics and In Vivo Efficacy in the Plasmodium falciparum NSG Mouse Model” (J Med Chem, 2020).

≈ marks a conversion by molar mass, not a printed value.

In the first series the test system is Plasmodium falciparum. Nature of the series: Antiplasmodial activity against multidrug-sensitive asexual blood stage Plasmodium falciparum NF54 strain assessed as reduction in parasite growth after 72 hrs by NBT reagent based LDH assay. To be noted: NF54, 72 h. In kind it is functional, organism-based.
For the molecule `Fc1cc(F)cc(-c2nc3c(N4CCC(CN5CCN(CC(F)(F)F)CC5)CC4)nccc3[nH]2)c1`, the IC50 was 75 nM.
On the same count and under the same terms, the result for `CN1CCN(CC2CCN(c3nc(C#N)cc4[nH]c(-c5cc(F)cc(F)c5)nc34)CC2)CC1` reads 77 nM; that for `CN1CCC(N2CCCN(c3nccc4[nH]c(-c5ccc(F)c(F)c5)nc34)CC2)CC1`, 35 nM.
With `CN1CCN(C2CCN(c3nccc4[nH]c(-c5cc(F)cc(F)c5)nc34)CC2)CC1`, the IC50 was found to be 50 nM.
Still for that read-out and setting: to `CN1CCN(CC2CCN(c3nncc4[nH]c(-c5cc(F)cc(F)c5)nc34)CC2)CC1` belongs 580 nM; to `CN1CCC(N2CCN(c3nccc4[nH]c(-c5ccc(F)c(F)c5)nc34)CC(F)(F)C2)CC1`, 59 nM; to `CN1CCN(CC2CCN(c3nccc4[nH]c(-c5cc(F)cc(F)c5)cc34)CC2)CC1`, 14 nM.

The subject of the next series is Plasmodium falciparum. Nature of the series: Antiplasmodial activity against multidrug-resistant asexual blood stage Plasmodium falciparum K1 strain assessed as reduction in parasite growth after 72 hrs by NBT reagent based LDH assay. In kind it is functional, organism-based. The settings on record: K1, 72 h. In outline: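 Asexual blood-stage K1 (multidrug-resistant) parasites were read out by the parasite lactate dehydrogenase (pLDH) assay. […] Most individual values varied less than 2× (maximum 3×).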
`Fc1cc(F)cc(-c2nc3c(N4CCC(CN5CCN(CC(F)(F)F)CC5)CC4)nccc3[nH]2)c1`: the IC50 is 160 nM.
Turning to `CN1CCN(CC2CCN(c3nc(C#N)cc4[nH]c(-c5cc(F)cc(F)c5)nc34)CC2)CC1`, the half-maximal inhibitory concentration (IC50) was found to be 49 nM.
For `CN1CCC(N2CCCN(c3nccc4[nH]c(-c5ccc(F)c(F)c5)nc34)CC2)CC1`, the half-maximal inhibitory concentration (IC50) is 220 nM.
As for `CN1CCN(C2CCN(c3nccc4[nH]c(-c5cc(F)cc(F)c5)nc34)CC2)CC1`, the 50% inhibitory concentration (IC50) amounted to 170 nM.
On to `CN1CCN(CC2CCN(c3nncc4[nH]c(-c5cc(F)cc(F)c5)nc34)CC2)CC1`, for which the concentration for half-maximal inhibition (IC50) came to 2900 nM.
The same measure, in the same setting: to `CN1CCC(N2CCN(c3nccc4[nH]c(-c5ccc(F)c(F)c5)nc34)CC(F)(F)C2)CC1` belongs 160 nM; to `CN1CCN(CC2CCN(c3nccc4[nH]c(-c5cc(F)cc(F)c5)cc34)CC2)CC1`, 92 nM.

Test system in a further series: not listed separately
Nature of the series: Aqueous solubility of compound in phosphate buffer saline at pH 6.5 incubated for 20 hrs under shaking condition by shake-flask method based HPLC-DAD analysis. In kind it is physicochemical. To be noted: phosphate buffered saline. In outline:
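Equilibrium aqueous solubility was measured at pH 6.5 using a miniaturized shake-flask method.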
For `Fc1cc(F)cc(-c2nc3c(N4CCC(CN5CCN(CC(F)(F)F)CC5)CC4)nccc3[nH]2)c1`, the thermodynamic solubility at 20 h was determined as 180 µM (≈ 89 µg/mL).
On the same count and under the same terms, to `CN1CCN(CC2CCN(c3nc(C#N)cc4[nH]c(-c5cc(F)cc(F)c5)nc34)CC2)CC1` belongs less than 5 µM; to `CN1CCC(N2CCCN(c3nccc4[nH]c(-c5ccc(F)c(F)c5)nc34)CC2)CC1`, 200 µM (≈ 85.3 µg/mL).
Still for that read-out and setting: to `CN1CCN(C2CCN(c3nccc4[nH]c(-c5cc(F)cc(F)c5)nc34)CC2)CC1` belongs 200 µM (≈ 82.5 µg/mL).
Molecule `CN1CCN(CC2CCN(c3nncc4[nH]c(-c5cc(F)cc(F)c5)nc34)CC2)CC1` gave a thermodynamic solubility at 20 h of 190 µM (≈ 81.2 µg/mL).
Still for that read-out and setting: to `CN1CCC(N2CCN(c3nccc4[nH]c(-c5ccc(F)c(F)c5)nc34)CC(F)(F)C2)CC1` belongs 180 µM (≈ 83.2 µg/mL); to `CN1CCN(CC2CCN(c3nccc4[nH]c(-c5cc(F)cc(F)c5)cc34)CC2)CC1`, 140 µM (≈ 59.6 µg/mL).

For a further series, the system named is CHO. Nature of the series: Cytotoxicity against CHO cells assessed as reduction in cell viability by MTT assay. The class given is cell-based, Cricetulus griseus. To be noted: chinese hamster. In a few lines:
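Cytotoxicity was measured in Chinese hamster ovary (CHO) cells and reported as CC50. The selectivity index is CC50 divided by NF54 IC50.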
Consider `Fc1cc(F)cc(-c2nc3c(N4CCC(CN5CCN(CC(F)(F)F)CC5)CC4)nccc3[nH]2)c1`, for which the CC50 was found to be 40 µM.
As for `CN1CCC(N2CCCN(c3nccc4[nH]c(-c5ccc(F)c(F)c5)nc34)CC2)CC1`, the 50% cytotoxic concentration (CC50) was determined as 17 µM.
Still for that read-out and setting: to `CN1CCN(C2CCN(c3nccc4[nH]c(-c5cc(F)cc(F)c5)nc34)CC2)CC1` belongs 30 µM; to `CN1CCC(N2CCN(c3nccc4[nH]c(-c5ccc(F)c(F)c5)nc34)CC(F)(F)C2)CC1`, 33 µM; to `CN1CCN(CC2CCN(c3nccc4[nH]c(-c5cc(F)cc(F)c5)cc34)CC2)CC1`, 2.6 µM.

In a further series the target is Voltage-gated inwardly rectifying potassium channel KCNH2 (Homo sapiens, UniProt Q12809). Put plainly: Inhibition of human ERG by patch clamp method.
Chain of Voltage-gated inwardly rectifying potassium channel KCNH2 (Q12809 whole entry): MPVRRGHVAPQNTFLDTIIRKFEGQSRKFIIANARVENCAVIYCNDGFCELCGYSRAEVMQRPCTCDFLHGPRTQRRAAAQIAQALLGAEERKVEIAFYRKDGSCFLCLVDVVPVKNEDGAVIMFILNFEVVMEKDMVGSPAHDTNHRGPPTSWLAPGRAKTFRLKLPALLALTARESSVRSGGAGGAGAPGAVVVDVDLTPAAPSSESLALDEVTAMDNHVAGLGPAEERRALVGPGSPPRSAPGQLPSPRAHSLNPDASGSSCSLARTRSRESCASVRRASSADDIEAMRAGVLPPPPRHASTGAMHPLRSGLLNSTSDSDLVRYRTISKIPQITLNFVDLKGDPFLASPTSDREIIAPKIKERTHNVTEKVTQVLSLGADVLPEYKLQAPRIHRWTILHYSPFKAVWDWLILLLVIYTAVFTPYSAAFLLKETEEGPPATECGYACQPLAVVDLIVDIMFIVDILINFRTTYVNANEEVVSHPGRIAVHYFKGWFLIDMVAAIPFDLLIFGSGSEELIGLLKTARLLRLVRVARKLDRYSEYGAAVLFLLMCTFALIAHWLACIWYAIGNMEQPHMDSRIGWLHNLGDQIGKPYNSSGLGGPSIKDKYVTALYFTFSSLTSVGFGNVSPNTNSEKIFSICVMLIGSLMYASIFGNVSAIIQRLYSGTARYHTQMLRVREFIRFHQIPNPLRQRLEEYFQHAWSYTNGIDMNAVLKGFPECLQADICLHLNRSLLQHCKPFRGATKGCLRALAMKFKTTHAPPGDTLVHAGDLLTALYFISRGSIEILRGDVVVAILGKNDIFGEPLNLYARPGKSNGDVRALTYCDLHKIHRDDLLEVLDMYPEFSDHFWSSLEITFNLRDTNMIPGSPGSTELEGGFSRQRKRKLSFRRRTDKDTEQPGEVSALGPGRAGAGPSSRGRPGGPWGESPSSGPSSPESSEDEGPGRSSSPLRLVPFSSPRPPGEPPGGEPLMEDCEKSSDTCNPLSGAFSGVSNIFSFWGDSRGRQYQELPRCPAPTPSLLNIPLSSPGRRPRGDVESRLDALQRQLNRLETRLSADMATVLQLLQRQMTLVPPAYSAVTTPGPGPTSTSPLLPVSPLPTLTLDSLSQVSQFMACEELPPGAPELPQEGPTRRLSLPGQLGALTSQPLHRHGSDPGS
Details: not given
Molecule `Fc1cc(F)cc(-c2nc3c(N4CCC(CN5CCN(CC(F)(F)F)CC5)CC4)nccc3[nH]2)c1` had an IC50 not above 3 µM.
The same measure, in the same setting: the result for `CN1CCN(C2CCN(c3nccc4[nH]c(-c5cc(F)cc(F)c5)nc34)CC2)CC1` reads more than 30 µM; that for `CN1CCN(CC2CCN(c3nccc4[nH]c(-c5cc(F)cc(F)c5)cc34)CC2)CC1`, 5 µM.

Test system in the next series: not listed separately
Put plainly: Apparent intrinsic clearance in mouse liver microsomes at 0.1 uM in presence of NADPH by LC-MS/MS analysis.
Details: not given
The class given is ADME, Microsome. In a few lines: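 Compound was incubated with mouse liver microsomes for 30 min. Apparent intrinsic clearance (CL_int,app) is reported in μL/min/mg.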
Background: Liver microsomes are vesicles of endoplasmic reticulum, rich in cytochrome P450 enzymes.
Regarding `CN1CCC(N2CCCN(c3nccc4[nH]c(-c5ccc(F)c(F)c5)nc34)CC2)CC1`, the CLH was more than 200 µL/min/mg.
Same read-out and setting: to `CN1CCC(N2CCN(c3nccc4[nH]c(-c5ccc(F)c(F)c5)nc34)CC(F)(F)C2)CC1` belongs 33 µL/min/mg.

Test system in another series: not listed separately
Put plainly: Selectivity index, ratio of CC50 for cytotoxicity against CHO cells assessed as reduction in cell viability to IC50 for antiplasmodial activity against multidrug-sensitive Plasmodium falciparum NF54 assessed as reduction in parasite growth. The class given is toxicity, cell-based. The settings on record: hamster, read-out: Ratio CC50/IC50.
With `CN1CCC(N2CCCN(c3nccc4[nH]c(-c5ccc(F)c(F)c5)nc34)CC2)CC1`, the selectivity ratio is 490.

The next series has as its system Hemozoin. Nature of the series: Inhibition of beta-hematin formation assessed as reduction in hemozoin formation incubated for 5 hrs by NP40 detergent-mediated assay.
Details: not given
In a few lines: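 Synthetic hemozoin (β-hematin) formation is driven by the detergent Nonidet P-40. Pyridine is then added to detect unreacted hematin. IC50 is derived from this read-out.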
On to `CN1CCN(CC2CCN(c3nc(C#N)cc4[nH]c(-c5cc(F)cc(F)c5)nc34)CC2)CC1`, for which the concentration for half-maximal inhibition (IC50) was 8.5 µM.
The same measure, in the same setting: to `CN1CCN(CC2CCN(c3nncc4[nH]c(-c5cc(F)cc(F)c5)nc34)CC2)CC1` belongs 25 µM.

Test system in a further series: not listed separately
Put plainly: Cmax in Balb/C mouse at 2 mg/kg, iv by LC-MS/MS analysis. The class given is ADME, organism-based. Further details: route intravenous, dose 2 mg/kg. The settings on record: in vivo. In a few lines:
(§1)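 Healthy Balb/c mice dosed i.v. or orally. Parameters come from non-compartmental analysis of compound concentration over time. […] Clearance is blood clearance (CL_b).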
`CN1CCN(C2CCN(c3nccc4[nH]c(-c5cc(F)cc(F)c5)nc34)CC2)CC1` came in with a Cmax of 300 nM.

Test system in the next series: not listed separately
Put plainly: Cmax in Balb/C mouse at 20 mg/kg, po by LC-MS/MS analysis. To be noted: in vivo. Further details: route oral, dose 20 mg/kg. The class given is ADME, organism-based. In outline: as §1
`CN1CCN(C2CCN(c3nccc4[nH]c(-c5cc(F)cc(F)c5)nc34)CC2)CC1` returned a Cmax of 1500 nM. In other words, the single-digit micromolar range.

Test system in a further series: not listed separately
Nature of the series: Tmax in Balb/C mouse at 20 mg/kg, po by LC-MS/MS analysis. The class given is ADME, organism-based. To be noted: in vivo. In outline:
(§2)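 Healthy Balb/c mice were given the compound i.v. or orally. Parameters come from non-compartmental analysis: AUC from 0 h to t_last, blood clearance, volume at steady state, terminal half-life, Tmax. Oral bioavailability F is derived from the i.v. and p.o. data.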
Regarding `CN1CCN(C2CCN(c3nccc4[nH]c(-c5cc(F)cc(F)c5)nc34)CC2)CC1`, the Tmax was determined as 1.5 h.

Test system in the next series: not listed separately
Put plainly: Terminal half life in Balb/C mouse at 2 mg/kg, iv by LC-MS/MS analysis. The class given is ADME, organism-based. To be noted: in vivo, read-out: beta t1/2 (converted). In a few lines: as §2
Take `CN1CCN(C2CCN(c3nccc4[nH]c(-c5cc(F)cc(F)c5)nc34)CC2)CC1`: the half-life was 756 min.

Test system in a further series: not listed separately
Nature of the series: Terminal half life in Balb/C mouse at 20 mg/kg, po by LC-MS/MS analysis. The class given is ADME, organism-based. The settings on record: in vivo, read-out: beta t1/2 (converted). In a few lines: as §2
As to `CN1CCN(C2CCN(c3nccc4[nH]c(-c5cc(F)cc(F)c5)nc34)CC2)CC1`, the half-life is 588 min.

Test system in the next series: not listed separately
Put plainly: Clearance in Balb/C mouse blood at 2 mg/kg, iv by LC-MS/MS analysis. In kind it is ADME, organism-based. To be noted: whole blood. In outline: as §1
Molecule `CN1CCN(C2CCN(c3nccc4[nH]c(-c5cc(F)cc(F)c5)nc34)CC2)CC1` registered a clearance of 34.8 mL/min/kg.

Test system in a further series: not listed separately
Nature of the series: Volume of distribution at steady state in Balb/C mouse at 2 mg/kg, iv by LC-MS/MS analysis. In kind it is ADME, organism-based. The settings on record: in vivo, read-out: Vdss. In outline: as §2
As for `CN1CCN(C2CCN(c3nccc4[nH]c(-c5cc(F)cc(F)c5)nc34)CC2)CC1`, the Vd is 30 L/kg.

Test system in another series: not listed separately
Nature of the series: AUC (0 to t) in Balb/C mouse at 2 mg/kg, iv by LC-MS/MS analysis. The class given is ADME, organism-based. Also on record: dose 2 mg/kg. To be noted: in vivo. In outline: as §1
Take `CN1CCN(C2CCN(c3nccc4[nH]c(-c5cc(F)cc(F)c5)nc34)CC2)CC1`: the AUCt turned out to be 117 µM·min.

Test system in another series: not listed separately
Nature of the series: AUC (0 to t) in Balb/C mouse at 20 mg/kg, po by LC-MS/MS analysis. The class given is ADME, organism-based. To be noted: in vivo. Further details: dose 20 mg/kg. In outline:
as §1
For `CN1CCN(C2CCN(c3nccc4[nH]c(-c5cc(F)cc(F)c5)nc34)CC2)CC1`, the AUCt came to 711 µM·min.

Test system in another series: not listed separately
Nature of the series: Oral bioavailability in Balb/C mouse at 20 mg/kg by LC-MS/MS analysis. In kind it is ADME, organism-based. To be noted: in vivo. In a few lines:
as §2
The molecule `CN1CCN(C2CCN(c3nccc4[nH]c(-c5cc(F)cc(F)c5)nc34)CC2)CC1` came in with a bioavailability of 61%.

Test system in another series: not listed separately
Put plainly: Ratio of unbound average drug concentration in Balb/c mouse at 20 mg/kg, po measured at 24 hrs to IC50 for antiplasmodial activity against multidrug-sensitive Plasmodium falciparum NF54 asexual blood stage assessed as reduction in parasite growth after 72 hrs by LDH assay. The class given is organism-based. To be noted: in vivo.
Take `CN1CCN(C2CCN(c3nccc4[nH]c(-c5cc(F)cc(F)c5)nc34)CC2)CC1`: the Ratio came out at 2.5.

For orientation: IC50 means the concentration needed to halve the response being measured. What is called solubility (thermodynamic) is solubility found after equilibrating the solid with the medium. Broadly, the CC50 is the concentration that lowers cell viability or growth by half. By Cmax is commonly meant the maximum level reached in the sampled fluid or tissue. For orientation: Tmax means the time at which the peak concentration occurs. The clearance is the rate of elimination divided by the concentration. Higher therefore signals a high capacity for elimination. As usually defined, the bioavailability is dose-corrected exposure relative to a reference, in per cent.
